Reference: ChEMBL document CHEMBL3425481, “Design, synthesis and anticancer activity of matrine-1H-1,2,3-triazole-chalcone conjugates” (Bioorg Med Chem Lett, 2015)
Activity calls are given as the source filed them. The rule behind the calls is not given here.

Key:
A549 [1] = test: Antiproliferative activity against human A549 cells assessed as inhibition of cell proliferation incubated for 48 hrs by CCK8 assay; format: functional, cell-based; conditions: A549, 48 h
Method in brief: (§1)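 Human A549 lung, Hela cervical, Bel-7402 hepatocellular and MCF-7 breast cancer cells, plus mouse embryo fibroblast NIH3T3, tested for anti-proliferative activity by CCK-8 assay. For the matrine combination tests, the chalcone and matrine were used at a 1:1 molar ratio; values given as IC50.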

HeLa [2] = test: Antiproliferative activity against human HeLa cells assessed as inhibition of cell proliferation incubated for 48 hrs by CCK8 assay; format: functional, cell-based; method in brief: as §1
MCF7 [3] = test: Antiproliferative activity against human MCF7 cells assessed as inhibition of cell proliferation incubated for 48 hrs by CCK8 assay; format: functional, cell-based; conditions: MCF7, 48 h; method in brief: as §1
[4] = Antiproliferative activity against human Bel7402 cells assessed as inhibition of cell proliferation incubated for 48 hrs by CCK8 assay; format: functional, cell-based; conditions: Bel-7402, 48 h; method in brief: as §1
A549 [5] = test: Induction of apoptosis in human A549 cells at 15 to 50 uM incubated for 24 hrs by Annexin V-FITC/propidium iodide double staining based flow cytometry; format: functional
Method in brief: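 A549 cells exposed for 24 h at three concentrations alongside a 0.1% DMSO control. Cells double-stained with Annexin V-FITC/propidium iodide and analysed by flow cytometry. Early apoptosis was read from the lower-right quadrant and late apoptosis from the upper-right, and both were summed. Done in triplicate, with statistics compared to control.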

[6] = Antiproliferative activity against mouse NIH/3T3 cells assessed as inhibition of cell proliferation incubated for 48 hrs by CCK8 assay; format: cell-based; conditions: NIH3T3, 48 h; method in brief: as §1
HeLa [7] = test: Antiproliferative activity against human HeLa cells assessed as inhibition of cell proliferation incubated for 48 hrs in presence of matrine by CCK8 assay; format: functional, cell-based; method in brief: as §1
MCF7 [8] = test: Antiproliferative activity against human MCF7 cells assessed as inhibition of cell proliferation incubated for 48 hrs in presence of matrine by CCK8 assay; format: functional, cell-based; conditions: MCF7, 48 h; method in brief: as §1
[9] = Antiproliferative activity against human Bel7402 cells assessed as inhibition of cell proliferation incubated for 48 hrs in presence of matrine by CCK8 assay; format: functional, cell-based; conditions: Bel-7402, 48 h; method in brief: as §1
A549 [10] = test: Antiproliferative activity against human A549 cells assessed as inhibition of cell proliferation incubated for 48 hrs in presence of matrine by CCK8 assay; format: functional, cell-based; conditions: A549, 48 h; method in brief: as §1
A549 [11] = test: Antitumor activity against human A549 cells xenografted in Balb/ca-nu mouse assessed as tumor growth inhibition at 5 mg/kg, iv dosed every 3 days for total of 7 dosing rounds measured on day 14 after treatment; format: functional; conditions: read-out: TGI
Method in brief: (§2)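 A549 xenograft in mice, dosed by tail vein injection every 3 days; vehicle saline plus 0.2% Tween 80. n = 8 per treatment group, 6 in the vehicle group. Mean ± SE.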

A549 [12] = test: Antitumor activity against human A549 cells xenografted in Balb/ca-nu mouse assessed as tumor growth inhibition at 5 mg/kg, iv dosed every 3 days for total of 7 dosing rounds measured on day 16 after treatment; format: functional; conditions: read-out: TGI; method in brief: as §2
A549 [13] = test: Antitumor activity against human A549 cells xenografted in Balb/ca-nu mouse assessed as tumor growth inhibition at 5 mg/kg, iv dosed every 3 days for total of 7 dosing rounds measured on day 10 after treatment; format: functional; conditions: read-out: TGI; method in brief: as §2
A549 [14] = test: Antitumor activity against human A549 cells xenografted in Balb/ca-nu mouse assessed as tumor growth inhibition at 10 mg/kg, iv dosed every 3 days for total of 7 dosing rounds measured on day 8 after treatment; format: functional, organism-based; parameters: dose 10 mg/kg; method in brief: as §2
A549 [15] = test: Antitumor activity against human A549 cells xenografted in Balb/ca-nu mouse assessed as tumor growth inhibition at 5 mg/kg, iv dosed every 3 days for total of 7 dosing rounds measured on day 20 after treatment; format: functional; conditions: read-out: TGI; method in brief: as §2
A549 [16] = test: Antitumor activity against human A549 cells xenografted in Balb/ca-nu mouse assessed as tumor growth inhibition at 5 mg/kg, iv dosed every 3 days for total of 7 dosing rounds measured on day 12 after treatment; format: functional; conditions: read-out: TGI; method in brief: as §2
A549 [17] = test: Antitumor activity against human A549 cells xenografted in Balb/ca-nu mouse assessed as tumor growth inhibition at 5 mg/kg, iv dosed every 3 days for total of 7 dosing rounds measured on day 18 after treatment; format: functional; conditions: read-out: TGI; method in brief: as §2

O=C1CCC[C@@H]2[C@H]3CCCN4CCC[C@@H](CN12)[C@@H]34 [MATRINE]
IC50 (A549 [1]): > 50 µM | IC50 (HeLa [2]): > 50 µM | IC50 (MCF7 [3]): > 50 µM | IC50 [4]: > 50 µM | Activity (A549 [5]): 28.4%

CC(=O)c1ccc(OCc2cn([C@H]3CC(=O)N4C[C@@H]5CCCN6CCC[C@@H]([C@H]56)[C@H]4C3)nn2)cc1O
IC50 (A549 [1]): > 50 µM | IC50 (HeLa [2]): > 50 µM | IC50 (MCF7 [3]): > 50 µM | IC50 [4]: > 50 µM | IC50 [6]: 61.8 µM

O=C(/C=C/c1ccccc1)c1ccc(OCc2cn([C@H]3CC(=O)N4C[C@@H]5CCCN6CCC[C@@H]([C@H]56)[C@H]4C3)nn2)cc1
IC50 (A549 [1]): 32.2 µM | IC50 (HeLa [2]): 25.4 µM | IC50 (MCF7 [3]): 17.2 µM | IC50 [4]: 20.7 µM | IC50 [6]: 19.4 µM

O=C(/C=C/c1cccc(Cl)c1)c1ccc(OCc2cn([C@H]3CC(=O)N4C[C@@H]5CCCN6CCC[C@@H]([C@H]56)[C@H]4C3)nn2)cc1
IC50 (A549 [1]): 11.9 µM | IC50 (HeLa [2]): 15.2 µM | IC50 (MCF7 [3]): 10.2 µM | IC50 [4]: 13.7 µM | IC50 [6]: 38.1 µM

O=c1[nH]cc(F)c(=O)[nH]1 [FLUOROURACIL]
IC50 (A549 [1]): 40.4 µM | IC50 (HeLa [2]): 8.93 µM | IC50 (MCF7 [3]): 9.56 µM | IC50 [4]: 19.9 µM | IC50 [6]: 22.4 µM

C#CCOc1ccc(C(=O)/C=C/c2ccccc2)c(O)c1
IC50 (A549 [1]): > 50 µM | IC50 (HeLa [2]): > 50 µM | IC50 (HeLa [7]): > 50 µM | IC50 (MCF7 [3]): > 50 µM | IC50 (MCF7 [8]): > 50 µM | IC50 [9]: > 50 µM | IC50 (A549 [10]): > 50 µM | IC50 [6]: 66.6 µM

CC(=O)O[C@H]1C(=O)[C@@]2(C)[C@H]([C@H](OC(=O)c3ccccc3)[C@]3(O)C[C@H](OC(=O)[C@H](O)[C@@H](NC(=O)c4ccccc4)c4ccccc4)C(C)=C1C3(C)C)[C@]1(OC(C)=O)CO[C@@H]1C[C@@H]2O [PACLITAXEL]
inhibition in vivo at 5 mg/kg (A549 [11]): 79.5% | inhibition in vivo at 5 mg/kg (A549 [12]): 85.4% | IC50 (A549 [1]): 2.82 µM | inhibition in vivo at 5 mg/kg (A549 [13]): 58.3% | IC50 (HeLa [2]): 0.38 µM | TGI (A549 [14]): Active | inhibition in vivo at 5 mg/kg (A549 [15]): 89.1% | inhibition in vivo at 5 mg/kg (A549 [16]): 70.4% | inhibition in vivo at 5 mg/kg (A549 [17]): 88.9% | IC50 [6]: 20 µM

O=C(/C=C/c1ccc(Br)cc1)c1ccc(OCc2cn([C@H]3CC(=O)N4C[C@@H]5CCCN6CCC[C@@H]([C@H]56)[C@H]4C3)nn2)cc1
IC50 (A549 [1]): 24.5 µM | IC50 (HeLa [2]): 17.1 µM | IC50 (MCF7 [3]): 22.7 µM | IC50 [4]: 22.7 µM | IC50 [6]: 30.9 µM

O=C(/C=C/c1ccc(Cl)c(Cl)c1)c1ccc(OCc2cn([C@H]3CC(=O)N4C[C@@H]5CCCN6CCC[C@@H]([C@H]56)[C@H]4C3)nn2)cc1
IC50 (A549 [1]): 8.72 µM | IC50 (HeLa [2]): 11.4 µM | IC50 (MCF7 [3]): 13.3 µM | IC50 [4]: 11.9 µM | IC50 [6]: 19.4 µM

O=C(/C=C/c1ccc(F)cc1)c1ccc(OCc2cn([C@H]3CC(=O)N4C[C@@H]5CCCN6CCC[C@@H]([C@H]56)[C@H]4C3)nn2)cc1
IC50 (A549 [1]): 18.7 µM | IC50 (HeLa [2]): 18.7 µM | IC50 (MCF7 [3]): 26.9 µM | IC50 [4]: 22.2 µM | IC50 [6]: 39.8 µM

O=C(/C=C/c1cccc(C(F)(F)F)c1)c1ccc(OCc2cn([C@H]3CC(=O)N4C[C@@H]5CCCN6CCC[C@@H]([C@H]56)[C@H]4C3)nn2)cc1O
IC50 (A549 [1]): 8.18 µM | IC50 (HeLa [2]): 12.7 µM | IC50 (MCF7 [3]): 8.87 µM | IC50 [4]: 12.1 µM | IC50 [6]: 34.8 µM

O=C(/C=C/c1ccccc1)c1ccc(OCc2cn([C@H]3CC(=O)N4C[C@@H]5CCCN6CCC[C@@H]([C@H]56)[C@H]4C3)nn2)cc1O
IC50 (A549 [1]): 16.8 µM | IC50 (HeLa [2]): 17.3 µM | IC50 (MCF7 [3]): 12 µM | IC50 [4]: 17.3 µM | IC50 [6]: > 100 µM

O=C(/C=C/c1ccc(Cl)cc1)c1ccc(OCc2cn([C@H]3CC(=O)N4C[C@@H]5CCCN6CCC[C@@H]([C@H]56)[C@H]4C3)nn2)cc1
IC50 (A549 [1]): 18.9 µM | IC50 (HeLa [2]): 19.3 µM | IC50 (MCF7 [3]): 14.3 µM | IC50 [4]: 21.2 µM | IC50 [6]: 31.3 µM

O=C(/C=C/c1ccccc1Cl)c1ccc(OCc2cn([C@H]3CC(=O)N4C[C@@H]5CCCN6CCC[C@@H]([C@H]56)[C@H]4C3)nn2)cc1
IC50 (A549 [1]): 14.2 µM | IC50 (HeLa [2]): 13.5 µM | IC50 (MCF7 [3]): 23.8 µM | IC50 [4]: 21.8 µM | IC50 [6]: 88 µM

COc1ccc(/C=C/C(=O)c2ccc(OCc3cn([C@H]4CC(=O)N5C[C@@H]6CCCN7CCC[C@@H]([C@H]67)[C@H]5C4)nn3)cc2O)cc1
IC50 (A549 [1]): > 50 µM | IC50 (HeLa [2]): > 50 µM | IC50 (MCF7 [3]): > 50 µM | IC50 [4]: > 50 µM | IC50 [6]: 29.6 µM

CC(=O)c1ccc(OCc2cn([C@H]3CC(=O)N4C[C@@H]5CCCN6CCC[C@@H]([C@H]56)[C@H]4C3)nn2)cc1
IC50 (A549 [1]): > 50 µM | IC50 (HeLa [2]): > 50 µM | IC50 (MCF7 [3]): > 50 µM | IC50 [4]: > 50 µM | IC50 [6]: 42.9 µM
